# ChEMBL document CHEMBL1131099, “Biologically active oligodeoxyribonucleotides. 5. 5'-End-substituted d(TGGGAG) possesses anti-human immunodeficiency virus type 1 activity by forming a G-quadruplex structure” (J Med Chem, 1998)
# Columns and labels:
# MT4 [1] = test: Cytotoxicity was measured against MT-4 cells using MTT assay.; format: functional; conditions: Homo sapiens
# MT4 [2] = test: In vitro inhibitory activity for cytopathicities induced by HIV-1III B against MT-4 cells.; format: functional, cell-based; conditions: Homo sapiens
# Method in brief: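 Exponentially growing MT-4 cells were pelleted (140g, 5 min), infected in a small volume of RPMI-1640 with 100 TCID50 HIV-1 IIIB for 1 h, washed, and plated at 2.5 × 10⁴ cells/well with serial oligonucleotide dilutions. Viability was read by MTT at day 6. IC50 was taken from dose-response curves, as the mean of duplicate or quadruplicate ± SD.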
Structure (SMILES),CC50 (MT4 [1]) [µM],IC50 (MT4 [2]) [nM]
Cc1cn([C@H]2C[C@H](OP(=O)(O)OC[C@H]3O[C@@H](n4cnc5c(=O)[nH]c(N)nc54)C[C@@H]3OP(=O)(O)OC[C@H]3O[C@@H](n4cnc5c(=O)[nH]c(N)nc54)C[C@@H]3OP(=O)(O)OC[C@H]3O[C@@H](n4cnc5c(=O)[nH]c(N)nc54)CC3OP(=O)(O)OC[C@H]3O[C@@H](n4cnc5c(N)ncnc54)C[C@@H]3OP(=O)(O)OC[C@H]3O[C@@H](n4cnc5c(=O)[nH]c(N)nc54)C[C@@H]3O[Si](c3ccccc3)(c3ccccc3)C(C)(C)C)[C@@H](CO[Si](c3ccccc3)(c3ccccc3)C(C)(C)C)O2)c(=O)[nH]c1=O (stereo partly specified),> 40,6000
Cc1cn([C@H]2C[C@H](OP(=O)(O)OC[C@H]3O[C@@H](n4cc(C)c(=O)[nH]c4=O)C[C@@H]3OP(=O)(O)OC[C@H]3O[C@@H](n4cc(C)c(=O)[nH]c4=O)C[C@@H]3OP(=O)(O)OC[C@H]3O[C@@H](n4cc(C)c(=O)[nH]c4=O)C[C@@H]3OP(=O)(O)OC[C@H]3O[C@@H](n4cc(C)c(=O)[nH]c4=O)C[C@@H]3OP(=O)(O)OC[C@H]3O[C@@H](n4cc(C)c(=O)[nH]c4=O)C[C@@H]3O)[C@@H](COCc3ccc(OCc4ccccc4)c(OCc4ccccc4)c3)O2)c(=O)[nH]c1=O,> 24,> 24000
Cc1cn([C@H]2C[C@H](OP(=O)(O)OC[C@H]3O[C@@H](n4cnc5c(O)nc(N)nc54)C[C@@H]3OP(=O)(O)OC[C@H]3O[C@@H](n4cnc5c(O)nc(N)nc54)C[C@@H]3O)[C@@H](COCc3ccc(OCc4ccccc4)c(OCc4ccccc4)c3)O2)c(=O)[nH]c1=O,> 70,> 70000
COc1ccc(C(OC[C@H]2O[C@@H](n3cc(C)c(=O)[nH]c3=O)C[C@@H]2OP(=O)(O)OC[C@H]2O[C@@H](n3cnc4c(=O)[nH]c(N)nc43)C[C@@H]2OP(=O)(O)OC[C@H]2O[C@@H](n3cnc4c(=O)[nH]c(N)nc43)C[C@@H]2OP(=O)(O)OC[C@H]2O[C@@H](n3cnc4c(=O)[nH]c(N)nc43)C[C@@H]2OP(=O)(O)OC[C@H]2O[C@@H](n3cnc4c(N)ncnc43)C[C@@H]2OP(=O)(O)OC[C@H]2O[C@@H](n3cnc4c(=O)[nH]c(N)nc43)C[C@@H]2O)(c2ccccc2)c2ccc(OC)cc2)cc1,38,1000
Cc1cn([C@H]2C[C@H](OP(=O)(O)OC[C@H]3O[C@@H](n4cnc5c(=O)[nH]c(N)nc54)C[C@@H]3OP(=O)(O)OC[C@H]3O[C@@H](n4cnc5c(=O)[nH]c(N)nc54)C[C@@H]3OP(=O)(O)OC[C@H]3O[C@@H](n4cnc5c(=O)[nH]c(N)nc54)C[C@@H]3OP(=O)(O)OC[C@H]3O[C@@H](n4cnc5c(N)ncnc54)C[C@@H]3OP(=O)(O)OC[C@H]3O[C@@H](n4cnc5c(=O)[nH]c(N)nc54)C[C@@H]3O)[C@@H](CO)O2)c(=O)[nH]c1=O,> 40,> 40000
Cc1cn([C@H]2C[C@H](OP(=O)(O)OC[C@H]3O[C@@H](n4cnc5c(=O)[nH]c(N)nc54)C[C@@H]3OP(=O)(O)OC[C@H]3O[C@@H](n4cnc5c(=O)[nH]c(N)nc54)C[C@@H]3OP(=O)(O)OC[C@H]3O[C@@H](n4cnc5c(=O)[nH]c(N)nc54)C[C@@H]3OP(=O)(O)OC[C@H]3O[C@@H](n4cnc5c(N)ncnc54)C[C@@H]3OP(=O)(O)OC[C@H]3O[C@@H](n4cnc5c(=O)[nH]c(N)nc54)C[C@@H]3O)[C@@H](COC3(c4ccccc4)c4ccccc4Oc4ccccc43)O2)c(=O)[nH]c1=O,> 40,950
Cc1cn([C@H]2C[C@H](OP(=O)(O)OC[C@H]3O[C@@H](n4cc(C)c(=O)[nH]c4=O)C[C@@H]3OP(=O)(O)OC[C@H]3O[C@@H](n4cnc5c(=O)[nH]c(N)nc54)C[C@@H]3OP(=O)(O)OC[C@H]3O[C@@H](n4cnc5c(=O)[nH]c(N)nc54)C[C@@H]3OP(=O)(O)OC[C@H]3O[C@@H](n4cnc5c(=O)[nH]c(N)nc54)C[C@@H]3OP(=O)(O)OC[C@H]3O[C@@H](n4cnc5c(=O)[nH]c(N)nc54)C[C@@H]3O)[C@@H](COCc3ccc(OCc4ccccc4)c(OCc4ccccc4)c3)O2)c(=O)[nH]c1=O,> 40,560
Cc1cn([C@H]2C[C@H](OP(=O)(O)OC[C@H]3O[C@@H](n4cnc5c(=O)[nH]c(N)nc54)C[C@@H]3OP(=O)(O)OC[C@H]3O[C@@H](n4cc(C)c(=O)[nH]c4=O)C[C@@H]3OP(=O)(O)OC[C@H]3O[C@@H](n4cnc5c(=O)[nH]c(N)nc54)C[C@@H]3OP(=O)(O)OC[C@H]3O[C@@H](n4cnc5c(N)ncnc54)C[C@@H]3OP(=O)(O)OC[C@H]3O[C@@H](n4cnc5c(=O)[nH]c(N)nc54)C[C@@H]3O)[C@@H](COCc3ccc(OCc4ccccc4)c(OCc4ccccc4)c3)O2)c(=O)[nH]c1=O,> 24,> 24000
Cc1cn([C@H]2C[C@H](OP(=O)(O)OC[C@H]3O[C@@H](n4cnc5c(=O)[nH]c(N)nc54)C[C@@H]3OP(=O)(O)OC[C@H]3O[C@@H](n4cnc5c(=O)[nH]c(N)nc54)C[C@@H]3OP(=O)(O)OC[C@H]3O[C@@H](n4cnc5c(=O)[nH]c(N)nc54)C[C@@H]3OP(=O)(O)OC[C@H]3O[C@@H](n4cnc5c(N)ncnc54)C[C@@H]3OP(=O)(O)OC[C@H]3O[C@@H](n4cnc5c(=O)[nH]c(N)nc54)C[C@@H]3O)[C@@H](COCc3ccc(OCc4ccccc4)cc3)O2)c(=O)[nH]c1=O,> 40,1900
Cc1cn([C@H]2C[C@H](OP(=O)(O)OC[C@H]3O[C@@H](n4cnc5c(=O)[nH]c(N)nc54)C[C@@H]3OP(=O)(O)OC[C@H]3O[C@@H](n4cnc5c(=O)[nH]c(N)nc54)C[C@@H]3OP(=O)(O)OC[C@H]3O[C@@H](n4cnc5c(=O)[nH]c(N)nc54)C[C@@H]3OP(=O)(O)OC[C@H]3O[C@@H](n4cnc5c(N)ncnc54)C[C@@H]3OP(=O)(O)OC[C@H]3O[C@@H](n4cnc5c(=O)[nH]c(N)nc54)C[C@@H]3O)[C@@H](COCc3ccc(-c4ccccc4)cc3)O2)c(=O)[nH]c1=O,> 40,2800
Cc1cn([C@H]2C[C@H](OP(=O)(O)OC[C@H]3O[C@@H](n4cnc5c(=O)[nH]c(N)nc54)C[C@@H]3OP(=O)(O)OC[C@H]3O[C@@H](n4cnc5c(=O)[nH]c(N)nc54)C[C@@H]3OP(=O)(O)OC[C@H]3O[C@@H](n4cnc5c(=O)[nH]c(N)nc54)C[C@@H]3OP(=O)(O)OC[C@H]3O[C@@H](n4cnc5c(N)ncnc54)C[C@@H]3OP(=O)(O)OC[C@H]3O[C@@H](n4cnc5c(=O)[nH]c(N)nc54)C[C@@H]3O[Si](c3ccccc3)(c3ccccc3)C(C)(C)C)[C@@H](CO)O2)c(=O)[nH]c1=O,7.7,> 40000
Cc1cn([C@H]2C[C@H](OP(=O)(O)OC[C@H]3O[C@@H](n4cc(C)c(=O)[nH]c4=O)C[C@@H]3OP(=O)(O)OC[C@H]3O[C@@H](n4cnc5c(O)nc(N)nc54)C[C@@H]3OP(=O)(O)OC[C@H]3O[C@@H](n4cnc5c(O)nc(N)nc54)C[C@@H]3OP(=O)(O)OC[C@H]3O[C@@H](n4cnc5c(O)nc(N)nc54)C[C@@H]3O)[C@@H](COCc3ccc(OCc4ccccc4)c(OCc4ccccc4)c3)O2)c(=O)[nH]c1=O,40,> 40000
Cc1cn([C@H]2C[C@H](OP(=O)(O)OC[C@H]3O[C@@H](n4cnc5c(=O)[nH]c(N)nc54)C[C@@H]3OP(=O)(O)OC[C@H]3O[C@@H](n4cnc5c(=O)[nH]c(N)nc54)C[C@@H]3OP(=O)(O)OC[C@H]3O[C@@H](n4cnc5c(=O)[nH]c(N)nc54)C[C@@H]3OP(=O)(O)OC[C@H]3O[C@@H](n4cnc5c(=O)[nH]c(N)nc54)C[C@@H]3O)[C@@H](COCc3ccc(OCc4ccccc4)c(OCc4ccccc4)c3)O2)c(=O)[nH]c1=O,> 40,660
Cc1cn([C@H]2C[C@H](OP(=O)(O)OC[C@H]3O[C@@H](n4cnc5c(=O)[nH]c(N)nc54)C[C@@H]3OP(=O)(O)OC[C@H]3O[C@@H](n4cnc5c(=O)[nH]c(N)nc54)C[C@@H]3OP(=O)(O)OC[C@H]3O[C@@H](n4cnc5c(=O)[nH]c(N)nc54)C[C@@H]3OP(=O)(O)OC[C@H]3O[C@@H](n4cnc5c(N)ncnc54)C[C@@H]3OP(=O)(O)OC[C@H]3O[C@@H](n4cnc5c(=O)[nH]c(N)nc54)C[C@@H]3O)[C@@H](CO[Si](C)(C)C(C)(C)C)O2)c(=O)[nH]c1=O,1.2,> 40000
Cc1cn([C@H]2C[C@H](OP(=O)(O)OC[C@H]3O[C@@H](n4cnc5c(=O)[nH]c(N)nc54)C[C@@H]3OP(=O)(O)OC[C@H]3O[C@@H](n4cnc5c(=O)[nH]c(N)nc54)C[C@@H]3OP(=O)(O)OC[C@H]3O[C@@H](n4cnc5c(=O)[nH]c(N)nc54)C[C@@H]3OP(=O)(O)OC[C@H]3O[C@@H](n4cnc5c(N)ncnc54)C[C@@H]3OP(=O)(O)OC[C@H]3O[C@@H](n4cnc5c(=O)[nH]c(N)nc54)C[C@@H]3O)[C@@H](CO[Si](c3ccccc3)(c3ccccc3)C(C)(C)C)O2)c(=O)[nH]c1=O,> 40,880
Cc1cn([C@H]2C[C@H](OP(=O)(O)OC[C@H]3O[C@@H](n4cnc5c(=O)[nH]c(N)nc54)C[C@@H]3OP(=O)(O)OC[C@H]3O[C@@H](n4cnc5c(=O)[nH]c(N)nc54)C[C@@H]3OP(=O)(O)OC[C@H]3O[C@@H](n4cnc5c(=O)[nH]c(N)nc54)C[C@@H]3OP(=O)(O)OC[C@H]3O[C@@H](n4cnc5c(N)ncnc54)C[C@@H]3OP(=O)(O)OC[C@H]3O[C@@H](n4cnc5c(=O)[nH]c(N)nc54)C[C@@H]3O)[C@@H](COC(c3ccccc3)c3ccccc3)O2)c(=O)[nH]c1=O,> 40,4300
Cc1cn([C@H]2C[C@H](OP(=O)(O)OC[C@H]3O[C@@H](n4cnc5c(=O)[nH]c(N)nc54)C[C@@H]3OP(=O)(O)OC[C@H]3O[C@@H](n4cnc5c(=O)[nH]c(N)nc54)C[C@@H]3OP(=O)(O)OC[C@H]3O[C@@H](n4cnc5c(=O)[nH]c(N)nc54)C[C@@H]3OP(=O)(O)OC[C@H]3O[C@@H](n4cnc5c(N)ncnc54)C[C@@H]3OP(=O)(O)OC[C@H]3O[C@@H](n4cnc5c(=O)[nH]c(N)nc54)C[C@@H]3O)[C@@H](COC3(c4ccccc4)c4ccccc4-c4ccccc43)O2)c(=O)[nH]c1=O,> 40,1300
Cc1cn([C@H]2C[C@H](OP(=O)(O)OC[C@H]3O[C@@H](n4cnc5c(=O)[nH]c(N)nc54)C[C@@H]3OP(=O)(O)OC[C@H]3O[C@@H](n4cnc5c(=O)[nH]c(N)nc54)C[C@@H]3OP(=O)(O)OC[C@H]3O[C@@H](n4cnc5c(=O)[nH]c(N)nc54)C[C@@H]3OP(=O)(O)OC[C@H]3O[C@@H](n4cnc5c(N)ncnc54)C[C@@H]3OP(=O)(O)OC[C@H]3O[C@@H](n4cnc5c(=O)[nH]c(N)nc54)C[C@@H]3O)[C@@H](COCc3ccccc3-c3ccccc3)O2)c(=O)[nH]c1=O,> 40,1200
